Bioassay records deposited in PubChem BioAssay by Broad Institute.
This is a sample that favours compounds with a hit; in the whole collection about 2.6% have one here.
DENV2 CPE rescue: DENV2-induced cell death inhibition; DENV2-infected cells, cytopathic effect rescue, plate reader; CPE inhibition, % at 9.99 µM; hit rate 1.7% among 350,000; AID 651640; in the data active = CPE inhibition above about 20%, passing the limit was not always enough; inconclusive = no clear call, values can overlap the other calls; tested in BHK-21 cells;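 also: 0% = median of neutral control wells and 100% = median of positive control wells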
E-selectin induc: induces E-selectin expression in human endothelial cells; P16581; HUVEC E-selectin immunofluorescence imaging; normalized: neutral wells 0, TNF-alpha wells 100; activation, % at 7.58 µM; hit rate 0.37% among 260,000; AID 686992;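 active = mean E-selectin-positive cell signal at least 10% of the positive control, reached in at least 60% of replicates, without over 20% cell loss; inconclusive = no rule given, readout overlaps actives, possibly toxicity-flagged; inactive = the rest, including those meeting only one limit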
Target sequence (P16581 whole entry, looked up): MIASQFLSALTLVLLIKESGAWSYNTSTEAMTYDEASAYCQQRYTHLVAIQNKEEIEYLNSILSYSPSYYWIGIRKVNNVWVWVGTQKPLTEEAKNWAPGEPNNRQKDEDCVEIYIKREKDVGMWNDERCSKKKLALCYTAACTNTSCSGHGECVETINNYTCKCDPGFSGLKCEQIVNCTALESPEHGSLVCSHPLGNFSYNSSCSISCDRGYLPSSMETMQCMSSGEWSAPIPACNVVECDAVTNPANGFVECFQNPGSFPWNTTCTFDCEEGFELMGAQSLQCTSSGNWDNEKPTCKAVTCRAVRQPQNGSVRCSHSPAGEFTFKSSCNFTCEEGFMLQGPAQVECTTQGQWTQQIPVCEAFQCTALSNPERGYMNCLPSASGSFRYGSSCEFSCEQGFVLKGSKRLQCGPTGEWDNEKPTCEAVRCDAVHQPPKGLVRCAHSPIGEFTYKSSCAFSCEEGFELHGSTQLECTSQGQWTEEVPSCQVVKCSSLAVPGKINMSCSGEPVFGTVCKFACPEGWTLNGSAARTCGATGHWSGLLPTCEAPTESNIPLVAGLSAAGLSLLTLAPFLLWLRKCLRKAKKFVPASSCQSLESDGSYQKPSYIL
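Assay system: HUVEC primary endothelial cells. Input: 3,000 HUVEC seeded per well. Doses: one compound dose added by pin transfer. Read-out basis: % PE-positive cells. Benchmarks: TNF-alpha high, DMSO low. Detection: immunofluorescence imaging. Buffer or medium: EGM-2, gelatin.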
ERAP1 inh: inhibitors of human ERAP1 aminopeptidase. hit rate 0.15% among 340,000. AID 652197. Q9NZ08. inhibition, % at 10.7 µM. recombinant ERAP1, Leu-AMC fluorescence, 60 min;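 active = mean replicate inhibition of at least 30%, or all replicates individually reaching that 30% level; inactive = mean below 30% and not every replicate reaching it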;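 also: 0% = neutral control wells and 100% = L-leucinethiol positive control wells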
CFTR F508del cor: correctors of CFTR F508del function in bronchial epithelial cells; hit rate 0.36% among 350,000; activity (quench increase), % at 7.58 µM; CFBE cells, YFP halide quenching; stimulated with forskolin plus potentiator P3; % fluorescence drop versus neutral controls; AID 720511;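 active = mean added fluorescence quench of at least 8% versus neutral control, with both replicates also reaching 8%; inconclusive = only one of the mean or replicate conditions met; inactive = mean below 8% and not both replicates reaching 8%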;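 also: cells transiently co-express mutant CFTR-F508del with the halide-sensitive YFP; corrector assay measuring rescue of mutant channel to the surface after 24 h compound exposure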
GSIS activator: primary screen for activators of insulin secretion dependent on glucose, INS-1E cells, GLuc reporter luminescence; INS-1E GLuc reporter insulin secretion, 2-3 h; AID 743287; hit rate 0.61% among 370,000; activation, % at 16.6 µM;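 active = lowest replicate activation of at least 40%, so every replicate reaches that level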;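 also: 0% = median of neutral control wells and 100% = median of IBMX positive control wells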
miR122 inh: blocks miR-122 activity in Huh7 sensor cells. Huh7 miR-122 Renilla luciferase sensor, 48 h; neutral wells = 0, positive control = 100. activation (reporter increase), % at 12.5 µM. hit rate 0.3% among 340,000. AID 602342;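 active = mean replicate activation score at least 90 and every replicate individually at or above 90; inconclusive = only one of the two criteria met; inactive = neither criterion met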;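 also: higher luciferase means less miR-122 activity so hits act as miR-122 inhibitors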
An asterisk follows results filed as active; ? = inconclusive; . = no result given; [ ] = remark or other dose.

SMILES	DENV2 CPE rescue	E-selectin induc	ERAP1 inh	CFTR F508del cor	GSIS activator	miR122 inh
COc1ccc(S(=O)(=O)N(C)C[C@@H]2Oc3ccc(NC(=O)c4ccncc4)cc3C(=O)N([C@@H](C)CO)C[C@@H]2C)cc1	16	37*	-1	-2	-13	27[16.7 µM]
CC(C)(C)S(=O)(=O)c1cnc(-c2ccccn2)nc1N	?	0	2	-2	12	.
Cc1noc(C)c1NC(=O)Nc1ccc2c(c1)CC(=O)N([C@@H](C)CO)C[C@@H](C)[C@@H](CN(C)Cc1ccc(C(F)(F)F)cc1)O2	-9	0	-2	5	-14	1[16.7 µM]
COc1cc(C2C3=C(COC3=O)OC(C)(C)Oc3cc4c(cc32)OCO4)cc(OC)c1OC (stereo unspecified)	-6	0	-1	1	-8	114*
COc1ccc2c3c([nH]c2c1)[C@@H](CO)N(Cc1ccc(F)cc1)CC31CCN(C(=O)NC(C)C)CC1	9	0	1	1	13	.
CC(C)c1ccc(OC(=O)c2cccc(S(=O)(=O)N3CCN(C)CC3)c2)cc1	-5	0	106*	0	-33	-12
COC(=O)Cn1c2ccccc2c(=O)n1C(C)C	21*	0	1	1	22	.
CCCCc1c(C)nc2ccc(C)cc2c1SCCC(=O)O	-5	29*	-1	-2	.	7
O=C(c1ccc(Cl)cc1)N1CCc2c([nH]c3ccccc23)C1C(F)(F)F (stereo unspecified)	26*	.	5	1	.	-7
O=C(O)C1Cc2c([nH]c3ccccc23)C(c2ccc3c(c2)OCO3)N1 (stereo unspecified)	.	.	-1	2	46*	7
CCCc1cc(=O)oc2c(CN3CCN(C)CC3)c(O)ccc12	?	1	34*	-1	2	0
CCCCc1c(-c2ccccc2OC)ncn1Cc1ccccc1C	-6	0	2	3	186*	.
COCCNC(=O)c1ccc(C)c(S(=O)(=O)Nc2ccc(C)cc2)c1	.	.	-1	-2	-5	?
Cn1cc(Br)c(C(=O)NNC(=O)c2ccccc2)n1	.	.	.	.	42*	4
C/C=C/c1ccc2c(c1)O[C@@H](CN(C)C(=O)NC(C)C)[C@@H](C)CN([C@H](C)CO)S2(=O)=O	6	0	-1	0	7	-4[16.7 µM]
C[C@H](CO)N1C[C@H](C)[C@H](CN(C)S(=O)(=O)c2cn(C)cn2)Oc2ncc(C3=CCCC3)cc2C1=O	1	0	-1	-3	8	-4[16.7 µM]
CC(C)[C@@H]1CC[C@@H](C)C[C@H]1OC[B-](F)(F)F	-8	0	-5	1	69*	.
NS(=O)(=O)c1ccc(NC(=S)NC(=O)c2ccc(Br)o2)cc1	-1	.	-3	5	-5	2
CC1CCN(C(=O)COC(=O)c2cc3ccccc3oc2=O)CC1	54*	0	0	0	.	6
COCC(=O)N(C)C[C@H]1Oc2cc(C#CCC3CCCC3)ccc2S(=O)(=O)N([C@H](C)CO)C[C@@H]1C	2	0	3	1	-7	.
CN(C)C(=O)C[C@H]1C[C@@H]2c3cc(NS(=O)(=O)c4ccccc4)ccc3O[C@@H]2[C@H](CO)O1	1	-1	0	1	-1	-5[16.7 µM]
COc1ccccc1NC(=O)N[C@H]1CC[C@H](CCn2cc(-c3ccccc3OC)nn2)O[C@H]1CO	?	0	0	0	.	.
O=S(=O)(c1ccccc1F)N1CC[C@H]2[C@H](CO)Nc3ccc(-c4ccccc4)cc3[C@H]21	11	1	1	2	-33	28[16.7 µM]
C[C@@H]1CN([C@@H](C)CO)C(=O)c2cc(NC(=O)Nc3ccccc3)ccc2O[C@@H](C)CCCCO[C@@H]1CN(C)C(=O)Nc1ccccc1	.	0	.	.	-1	.
